Runt-CBFb FRET: inhibitors of RUNX1 Runt–CBFb binding, primary screen, biochemical, FRET, Cerulean-Runt, Venus-CBFb, uHTS | Runt-related transcription factor 1 (Homo sapiens) + Core-binding factor subunit beta … | Cerulean-Runt/Venus-CBFb FRET ratio 530/480, 1 h | inhibition, % at 20 µM | actives 0.46% (n = 220,000);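 active = inhibition over about 50% at 20 µM in the single-dose screen, limit read from the data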;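 also: 0% = DMSO wells and 100% = excess unlabeled CBFb competitor control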
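Measured by: fluorescence energy transfer, 422 nm excitation, 530/480 nm emission; Assay system: Cerulean-Runt domain; Medium: Tris pH 7.5 buffer with BSA; Measure: loss of energy transfer signal; Controls: 5 µM unlabeled CBFb as full-inhibition high control; Incubation: protein complex preformed 1 h, compound exposure 1 h, room temperature, dark.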
Runt-SMMHC FRET: inhibitors of RUNX1 Runt–CBFb-SMMHC binding, primary screen, biochemical, FRET, Cerulean-Runt, Venus-CBFb-SMMHC, uHTS. actives 0.74% (n = 220,000). Runt-related transcription factor 1 (Homo sapiens) + Core-binding factor subunit beta …. inhibition, % at 20 µM. Cerulean-Runt/Venus-CBFb-SMMHC FRET ratio 530/480, 1 h;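 active = mean inhibition across duplicate retests at 20 µM reaching about 50%, limit read from the data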;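 also: 0% = DMSO wells and 100% = wells with excess untagged CBFb-SMMHC; inhibitors lower the FRET ratio by blocking Runt binding to CBFb-SMMHC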
RanGTP-Impb inh: inhibitors of RanGTP-importin-beta interaction, primary screen, biochemical, FRET, CFP-Ran, YFP-importin-beta, homogeneous | inhibition, % (no concentration beside the values) | cell-free CFP-Ran/YFP-importin-beta FRET ratio | actives 1.1% (n = 300,000) | AID 2216, 2009;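 active = more than half of the replicate wells show a fall in the fluorescence ratio signal beyond about 16%, limit read from the data, passing the limit was not always enough; inconclusive = exactly half of the replicate wells pass the set limit; inactive = fewer than half of replicates pass the limit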;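 also: 0% = DMSO wells and 100% = Ran loaded with GDP instead of GTP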
MEX-5 binding: MEX-5 zinc finger RNA-binding disruptors – biochemical, C. elegans, fluorescence polarization, MLPCN library, primary screen. Zinc finger protein mex-5 (Caenorhabditis elegans), Q9XUB2. MEX-5/FITC-TCR2 RNA binding; stronger effect = lower value. activity score (negative = inhibition of binding), % at 10 µM. actives 0.38% (n = 300,000). AID 1832, 2009;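 active = inhibition past about -25% in most replicates, and total fluorescence under double the plate's negative control median, limit read from the data; inconclusive = replicates evenly split on the limit, or fluorescence at least double controls; inactive = too little inhibition in most replicates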;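 also: 0% = DMSO and -100% = 5 µM competing unlabeled TCR2 RNA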
Target sequence (Q9XUB2 whole entry, looked up): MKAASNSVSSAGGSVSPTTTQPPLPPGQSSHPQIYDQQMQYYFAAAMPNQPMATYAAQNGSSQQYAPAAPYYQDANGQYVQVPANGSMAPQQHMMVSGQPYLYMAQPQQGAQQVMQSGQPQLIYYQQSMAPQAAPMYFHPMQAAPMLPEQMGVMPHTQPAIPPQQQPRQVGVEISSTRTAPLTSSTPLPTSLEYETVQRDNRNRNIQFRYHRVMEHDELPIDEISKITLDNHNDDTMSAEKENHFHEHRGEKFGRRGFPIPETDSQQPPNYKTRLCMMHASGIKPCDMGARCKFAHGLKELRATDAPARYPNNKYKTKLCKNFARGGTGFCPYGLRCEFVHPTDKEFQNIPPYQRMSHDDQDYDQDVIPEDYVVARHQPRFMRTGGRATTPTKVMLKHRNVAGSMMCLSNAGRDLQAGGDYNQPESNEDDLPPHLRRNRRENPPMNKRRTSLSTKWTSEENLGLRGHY
proKLK7 act: proKLK7 zymogen activators, primary screen, biochemical, fluorescence intensity; purified proKLK7, EDANS-DABCYL substrate fluorescence; 100% is mature enzyme control, 0% vehicle; actives 0.9% (n = 370,000); activation, % at 7 µM;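 active = activation above the mean of all tested compounds plus 3 SD, computed per campaign excluding outliers beyond control limits, cut at about 13% in these data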
Active calls of the source: *. The list is not random: actives were taken first. Their share in the collection is about 2.1%.

How did COc1ccc(N=Cc2c(O)n(Cc3ccccc3)c(=S)[nH]c2=O)c(OC)c1 do in these assays?
Runt-CBFb FRET: -82; Runt-SMMHC FRET: 84; RanGTP-Impb inh: -8; MEX-5 binding: -57*; proKLK7 act: 0

How did CCC(C)n1c(O)c(/C=N/NC(=O)c2ccncc2)c(=O)[nH]c1=S (configuration not stated) do in these assays?
Runt-CBFb FRET: 44; Runt-SMMHC FRET: 77*; RanGTP-Impb inh: -2; MEX-5 binding: -1; proKLK7 act: -1

What do the screens show for `CCn1c(O)c(/C=N/NC(=O)c2ccncc2)c(=O)[nH]c1=S`?
Runt-CBFb FRET: 28; Runt-SMMHC FRET: 82*; RanGTP-Impb inh: 5; MEX-5 binding: -10; proKLK7 act: -2

What do the screens show for `CN1C(=O)C(=Cc2sc(=O)n(-c3ccccc3)c2N2CCCCC2)C(=O)N(C)C1=O`?
Runt-CBFb FRET: -12; Runt-SMMHC FRET: -50; RanGTP-Impb inh: 6; MEX-5 binding: -46*; proKLK7 act: 0

How did O=C(N/N=C/C1C(=O)NC(=S)N(c2ccccc2)C1=O)c1cc(Br)c(O)c(Br)c1 (configuration not stated) do in these assays?
Runt-CBFb FRET: 6; Runt-SMMHC FRET: -16; RanGTP-Impb inh: 0; MEX-5 binding: -79*; proKLK7 act: -2

How did N#CC(C#N)=Cc1ccc(-c2ccccc2)o1 do in these assays?
Runt-CBFb FRET: -41; Runt-SMMHC FRET: -34; RanGTP-Impb inh: -103; MEX-5 binding: -43*

How did Cc1ccnc(-n2c(C)nc3ccccc3c2=O)c1 do in these assays?
Runt-CBFb FRET: 2; Runt-SMMHC FRET: -5; RanGTP-Impb inh: 2; MEX-5 binding: 1; proKLK7 act: -1

Results for CN1C(=O)C(=Cc2cc([N+](=O)[O-])ccc2N2CCCCC2)C(=O)N(C)C1=O ?
Runt-SMMHC FRET: -2; RanGTP-Impb inh: -1; MEX-5 binding: 2; proKLK7 act: 0

How did CCC/C=N/O do in these assays?
proKLK7 act: 1

How did COc1ccc(/C=C/C(=O)c2c(O)n(CCC3=CCCCC3)c(=O)[nH]c2=O)cc1OC do in these assays?
Runt-CBFb FRET: -8; Runt-SMMHC FRET: -9; RanGTP-Impb inh: -1; MEX-5 binding: -47*; proKLK7 act: 0

Results for CN(C)c1ccc(N=Cc2c(O)n(CCC3=CCCCC3)c(=O)[nH]c2=O)cc1 ?
Runt-CBFb FRET: -25; Runt-SMMHC FRET: 3; RanGTP-Impb inh: inconclusive; MEX-5 binding: -63*

What do the screens show for `CCCCOC(=O)COc1cc(C)cc2oc(=O)c3c(c12)CCC3`?
Runt-CBFb FRET: -8; Runt-SMMHC FRET: -6; RanGTP-Impb inh: 0; MEX-5 binding: 2; proKLK7 act: 1

What do the screens show for `C#CC[N+]1(C)[C@@H]2CC(OC(=O)C(CO)c3ccccc3)C[C@H]1C(O)C2` (some centres not stated)?
RanGTP-Impb inh: 5; MEX-5 binding: 2; proKLK7 act: 0

How did COc1ccc(CC2c3cc(OC)c(OC)cc3CCN2C)cc1OC (configuration not stated) do in these assays?
Runt-CBFb FRET: 0; Runt-SMMHC FRET: 2; RanGTP-Impb inh: -1; MEX-5 binding: 0; proKLK7 act: 12

What do the screens show for `CN1CCN(c2c(C#N)c(C(F)(F)F)nn2C)CC1`?
Runt-CBFb FRET: 81*; Runt-SMMHC FRET: -4; RanGTP-Impb inh: inconclusive; MEX-5 binding: 2; proKLK7 act: 0

How did CCCn1cc2c3c(cccc31)C1CC(C)CN(C)C1C2 (configuration not stated) do in these assays?
Runt-CBFb FRET: -4; Runt-SMMHC FRET: -6; RanGTP-Impb inh: -1; MEX-5 binding: -27*

How did Cc1ccc2c(c1)c(=O)c1c3n2CCN(CC2CO2)C3CC1 (configuration not stated) do in these assays?
Runt-CBFb FRET: 4; Runt-SMMHC FRET: 11; RanGTP-Impb inh: 29*; MEX-5 binding: -3; proKLK7 act: -8

Results for CN(C)C(=O)Oc1ccc2nnc3ccnn3c2c1 ?
RanGTP-Impb inh: 72*; MEX-5 binding: -3; proKLK7 act: 4

How did C=CCn1c(O)c(C(C)=NCCC2=CCCCC2)c(=O)[nH]c1=O do in these assays?
Runt-CBFb FRET: 0; Runt-SMMHC FRET: 3; RanGTP-Impb inh: -3; MEX-5 binding: -1; proKLK7 act: 0

How did O=C(N/N=C/c1c(O)n(Cc2ccc(F)cc2)c(=S)[nH]c1=O)c1ccncc1 do in these assays?
Runt-CBFb FRET: 69*; Runt-SMMHC FRET: 84*; RanGTP-Impb inh: 10; MEX-5 binding: 2; proKLK7 act: -2

How did CCN(CC)c1ccc(N=Cc2c(O)n(CCC3=CCCCC3)c(=O)[nH]c2=O)cc1 do in these assays?
Runt-CBFb FRET: -11; Runt-SMMHC FRET: -113; RanGTP-Impb inh: -14; MEX-5 binding: 0; proKLK7 act: 0

What do the screens show for `COc1cc(C(=O)Nc2ccc(Br)cc2C(=O)c2ccccc2)cc(OC)c1OC`?
Runt-CBFb FRET: -5; Runt-SMMHC FRET: -1; RanGTP-Impb inh: -1; MEX-5 binding: 1; proKLK7 act: 26*

How did Cc1ccccc1C(O)(Cc1ccccc1)C1CN2CCC1CC2 (configuration not stated) do in these assays?
Runt-CBFb FRET: 1; Runt-SMMHC FRET: -2; RanGTP-Impb inh: -1; MEX-5 binding: 1; proKLK7 act: 0

What do the screens show for `CC12C=CC(=O)CC1CCC1C2CCC2(C)C(O)C(O)CC12` (configuration not stated)?
proKLK7 act: 1

How did CC(=O)O[C@H]1CCC2C3CCC4=CC(=O)CCC4=C3C=C[C@@]21C (some centres not stated) do in these assays?
RanGTP-Impb inh: 32*; MEX-5 binding: -3; proKLK7 act: -2

What do the screens show for `O=C1NC(=O)N(Cc2ccccc2)C(=O)/C1=C\c1ccco1`?
Runt-CBFb FRET: 8; Runt-SMMHC FRET: 2; RanGTP-Impb inh: -2; MEX-5 binding: -30*; proKLK7 act: 0

What do the screens show for `CCn1c(O)c(/C=N/NC(=O)c2ccccc2)c(=O)n(CC)c1=S`?
Runt-CBFb FRET: 36; Runt-SMMHC FRET: 70*; RanGTP-Impb inh: 11; MEX-5 binding: -2; proKLK7 act: 1

How did O=C(c1cc(-c2ccccc2)nc2ccccc12)N1CCC2(CC1)OCCO2 do in these assays?
Runt-CBFb FRET: 37; Runt-SMMHC FRET: 1; RanGTP-Impb inh: 0; proKLK7 act: -1

How did CCN(CC)CC(O)c1ccc(C2CCCC2)cc1 (configuration not stated) do in these assays?
Runt-CBFb FRET: -3; Runt-SMMHC FRET: 1; RanGTP-Impb inh: 7; MEX-5 binding: 0; proKLK7 act: -1

Screens: PubChem BioAssay, several laboratories
